High-throughput results as filed in PubChem BioAssay.
Rows were chosen to be rich in hits. Some 1.5% of all compounds tested hit in one or more screens of this group.
hiPSC survival – enhancers of human iPSC single-cell survival. hiPSC single-cell survival, ATPlite luminescence; 100% = ROCK inhibitor wells, 0% = DMSO. survival enhancement, % at 20 µM. actives 0.044% (n = 360,000); in the data active means survival enhancement above about 18%;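 further: cells exposed to compounds for 16 hours before the ATP read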
APJ antag – blocks the human apelin receptor APJ; P35414; inhibition, % at 20 µM; AID 2521; actives 0.32% (n = 330,000); CHO-K1 APJ beta-arrestin complementation, luminescence;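 active means inhibition above about 40% at 20 µM, limit read from the data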;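 further: cells challenged with 10 nM apelin-13 agonist together with compound; plate controls were apelin-13 plus DMSO wells for no effect and DMSO wells lacking apelin-13 for full effect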
EBI2 antag – blocks human EBI2 receptor beta-arrestin signaling; inhibition, % at 5 µM; actives 0.81% (n = 360,000); EBI2 beta-arrestin recruitment, luminescence, 7a,25-OHC stimulated; in the data active means inhibition above about 38%;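 further: enzyme fragment complementation signal reports receptor beta-arrestin coupling in cells; 0% = agonist plus DMSO wells and 100% = wells without agonist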
CXCR6 block – inhibitors of human CXCR6 receptor; O00574; CHO-K1 PathHunter CXCR6 beta-arrestin, luminescence; inhibition, % at 20 µM; actives 0.36% (n = 360,000); AID 602244; in the data active means inhibition above about 34%, passing the limit was not always enough;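 further: antagonist mode with CXCL16 agonist at 10 nM final; 0% = 10 nM CXCL16 with DMSO and 100% = unstimulated wells without agonist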
Target sequence (O00574 whole entry, looked up): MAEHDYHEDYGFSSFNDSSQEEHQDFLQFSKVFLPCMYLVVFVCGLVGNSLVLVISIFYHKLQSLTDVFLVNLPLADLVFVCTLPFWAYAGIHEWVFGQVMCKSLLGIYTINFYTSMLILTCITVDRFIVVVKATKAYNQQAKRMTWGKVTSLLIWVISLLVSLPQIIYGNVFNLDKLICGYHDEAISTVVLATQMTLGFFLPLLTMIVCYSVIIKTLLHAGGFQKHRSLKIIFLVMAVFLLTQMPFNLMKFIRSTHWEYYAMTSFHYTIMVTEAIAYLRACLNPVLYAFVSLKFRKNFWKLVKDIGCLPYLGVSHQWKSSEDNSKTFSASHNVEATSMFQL
CCR6 antag – antagonists of human CCR6 receptor | actives 0.49% (n = 340,000) | P51684 | inhibition, % at 20 µM | CHO-K1 CCR6 PathHunter beta-arrestin, luminescence, CCL20-stimulated;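 active means compounds whose inhibition of the agonist-driven luminescence signal at 20 µM reaches about 50%, limit read from the data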;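 further: cells stimulated with CCL20 at 14 nM final; plate controls were DMSO with CCL20 for no effect and DMSO without agonist for full effect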
APJ agonist – APJ receptor agonism; activation, % at 20 µM; actives 0.11% (n = 330,000); CHO-K1 APJ PathHunter beta-arrestin, luminescence; 0% DMSO wells, 100% apelin; P35414;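 active means activation more than six SD over the plate average, tested at 20 µM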;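 further: 0% = DMSO alone and 100% = apelin-13 at 10 nM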
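Assay system: engineered CHO-K1 APJ arrestin reporter cells; Amount: 1000 CHO-K1 reporter cells seeded per well; Dosing: one dose, 20 µM compound, 1% DMSO; Times: compound stimulation 90 min at 25 °C, detection 60 min; Measured by: luminescent beta-gal fragment complementation, chemiluminescent substrate; Read-out: APJ–arrestin association signal; Controls: DMSO vs Apelin-13 10 nM.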
EBI2 conf – confirmation of human EBI2 receptor antagonists; shares compounds with EBI2 antag; EBI2 beta-arrestin luminescence, 7a,25-OHC antagonism; inhibition, % at 5 µM; actives 29% (n = 2,400); AID 651997;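 active means inhibition of at least 50%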
EBI2 ag – EBI2 agonism counter-screen; 2,400 tested, under 10 active; AID 652000; EBI2-expressing cells, agonist mode, luminescence, 60 min; 0% vehicle, 100% 7α,25-dihydroxycholesterol control; activation, % at 5 µM; shares compounds with EBI2 antag;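 active means activation of at least 50%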
bGal cs – beta-galactosidase inhibition counter-screen; shares compounds with EBI2 antag; purified beta-galactosidase, luminescent Galacton Star, 15 min; inhibition, % at 5 µM; actives 1% (n = 2,400);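 active means replicate-average signal at least 3 plate SD below neutral wells, shown as high inhibition, flagging enzyme-inhibiting false positives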;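 further: 0% = DMSO wells with enzyme and 100% = wells lacking enzyme; higher means stronger loss of beta-gal luminescence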
Active calls of the source: *; . = no result shown.

SMILES	hiPSC survival	APJ antag	EBI2 antag	CXCR6 block	CCR6 antag	APJ agonist	EBI2 conf	EBI2 ag	bGal cs
CCc1ccc(/C=C/C(=O)c2ccc(S(=O)(=O)N(C)C)cc2)cc1	-4	2	86*	-2	5	3	60*	0	-19
O=C(N/N=C/c1cccc([N+](=O)[O-])c1)c1cccc2cc[nH]c12	1	-1	-2	-11	-7	0	.	.	.
CN1CCN(C(=O)/C=C/c2ccc(Cl)cc2)CC1	0	15	93*	7	-4	0	79*	4	5
COc1ccc(C(=O)Nc2ccc3ccccc3c2)cc1	-1	1	55*	-5	15	3	38	0	-6
Cc1ccc(C(=O)N2CCN(c3ccc([N+](=O)[O-])c(NCc4ccco4)c3)CC2)cc1	1	-8	42*	8	15	-4	13	-1	-6
COc1ccc(OC)c(C(=O)c2ccc(C(=O)Nc3ccc4ccccc4c3)cc2)c1	4	5	88*	2	2	-2	55*	-1	-9
O=C(N/N=C/c1ccncc1)C1CC1(c1ccccc1)c1ccccc1 (stereo not drawn)	0	8	1	6	11	1	.	.	.
CCOC(=O)N1CCN(C(=O)c2cc3ccc(OC)cc3[nH]2)CC1	0	-3	59*	-8	4	-5	24	0	7
O=C(NC1CCCC1)c1cc(COc2ccc3ncccc3c2)on1	0	-4	-6	-13	6	0	.	.	.
COC(=O)/C=C1\SC(=Nc2ccccc2)NC1=O	1	15	52*	8	11	-2	59*	-1	-12
O=C(OCc1ccccc1)N1C=CCC[C@@H]1c1c(Cl)cccc1Br	1	.	26	3	.	.	.	.	.
Cc1cccc(OCCNc2ccc(C(F)(F)F)cc2[N+](=O)[O-])c1	0	-12	-4	-1	21	-3	.	.	.
COc1ccc(/C=C/C(=O)N2CCN(c3ccccn3)CC2)cc1	0	12	93*	-3	5	-1	76*	-2	-8
N#C/C(=C\c1cn(CCOc2ccccc2)c2ccccc12)C(=O)NCc1ccco1	-1	9	46*	8	29	-7	22	0	8
CC(C)N(C)C1CCN(C(=O)Nc2ccc(Cl)cc2)CC1	2	-6	-26	0	-14	-4	.	.	.
CCc1ccc(/C=C/C(=O)c2ccc(N3CCOCC3)cc2)cc1	-2	15	83*	-3	14	-1	53*	0	3
Cc1cc(C)n2nc(C(=O)OCC(=O)NCc3ccc(Cl)cc3)nc2n1	0	-5	-11	4	14	-2	.	.	.
CC1(C(=O)NCc2ccccc2Br)CCN1Cc1csc2ccccc12 (stereo not drawn)	0	.	61*	3	.	.	51*	2	0
COc1ccc2cc(C(c3nnnn3C3CCCC3)N3CCCCCC3)c3nnnn3c2c1 (stereo not drawn)	1	1	60*	10	18	3	34	0	-22
O=C(/C=C/c1ccc(Cl)cc1)Nc1ccc(N2CCCCC2)cc1	6	-5	44*	3	5	0	10	-1	-2
COc1cccc(-c2cc(C(=O)N3CCN(S(=O)(=O)c4ccc(Br)cc4)CC3)[nH]n2)c1	0	-11	57*	-4	14	5	38	1	11
